In ChEMBL document CHEMBL2385057 (Bioorg Med Chem Lett, 2013):

Columns and labels:
[1] = target: cGMP-dependent 3',5'-cyclic phosphodiesterase (Homo sapiens, UniProt O00408); test: Inhibition of PDE2 catalytic domain (unknown origin)
[2] = Volume of distribution at steady state in Sprague-Dawley rat at 1 mg/kg, iv and 10 mg/kg, po; type: ADME, organism-based; settings: in vivo, read-out: Vdss
Outline: (§1)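 Male Sprague–Dawley rats, two animals per route. Dosing was either intravenous at 1 mg/kg or oral at 10 mg/kg. Pharmacokinetic parameters were derived from these dosings.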

[3] = Clearance in Sprague-Dawley rat at 1 mg/kg, iv and 10 mg/kg, po; type: ADME, organism-based; settings: in vivo; outline: as §1
[4] = AUC in Sprague-Dawley rat at 10 mg/kg, po; type: ADME, organism-based; set-up: dose 10 mg/kg, route oral; settings: plasma; outline: as §1
[5] = Half life in human liver microsomes; type: ADME, Microsome
[6] = Oral bioavailability in Sprague-Dawley rat at 10 mg/kg; type: ADME, organism-based; settings: in vivo; outline: as §1
[7] = Tmax in Sprague-Dawley rat at 10 mg/kg, po; type: ADME, organism-based; set-up: dose 10 mg/kg, route oral; settings: in vivo; outline: as §1
[8] = Half life in Sprague-Dawley rat at 1 mg/kg, iv; type: ADME, organism-based; set-up: dose 1 mg/kg, route intravenous; settings: in vivo; outline: as §1
[9] = target: 3',5'-cyclic-AMP phosphodiesterase 4B (Homo sapiens, UniProt Q07343); test: Inhibition of PDE4B catalytic domain (unknown origin)
Outline: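 Each IC50 is the mean of at least two independent determinations. Each curve had 10 half-log dilutions, centred near the 50% inhibition level, with each point run in duplicate.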

[10] = test system: Rattus norvegicus; test: Analgesic activity in medial meniscal transection rat osteoarthritis pain model assessed as inhibition of change in hind paw weight distribution at 10 mg/kg, sc administered on day 28 post medial meniscal transection surgery measured after 3 hrs relative to vehicle-treated control; type: functional; settings: route subcutaneous
Outline: (§2)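 The rats were assessed for hind paw weight distribution. On day 28 after surgery they received a single subcutaneous dose of compound or vehicle and were reassessed 1 and 3 h post dose. N = 6 rats per group, data as mean ± SEM. Significance was tested by one-way ANOVA with Dunnett's test against vehicle at the same time point, P < 0.05.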

[11] = test system: Rattus norvegicus; test: Analgesic activity in medial meniscal transection rat osteoarthritis pain model assessed as inhibition of change in hind paw weight distribution at 10 mg/kg, po administered on day 28 post medial meniscal transection surgery measured after 3 hrs relative to vehicle-treated control; type: functional
[12] = Fraction unbound in plasma of medial meniscal transection rat osteoarthritis pain model at 10 mg/kg, sc administered on day 28 post medial meniscal transection surgery measured at 1 hr to 3 hrs; type: ADME, organism-based; set-up: dose 10 mg/kg, route subcutaneous
[13] = Plasma concentration in medial meniscal transection rat osteoarthritis pain model at 10 mg/kg, sc administered on day 28 post medial meniscal transection surgery measured at 1 hr; type: ADME, organism-based; set-up: dose 10 mg/kg, route subcutaneous
Outline: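 Plasma was sampled 1 h after a single subcutaneous 10 mg/kg dose in the rat osteoarthritis pain model. Free concentration was derived using the rat plasma free fraction.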

[14] = Half life in rat liver microsomes; type: ADME, Microsome
[15] = test system: Rattus norvegicus; test: Analgesic activity in medial meniscal transection rat osteoarthritis pain model assessed as inhibition of change in hind paw weight distribution at 10 mg/kg, po administered on day 28 post medial meniscal transection surgery measured after 1 hr relative to vehicle-treated control; type: functional
[16] = test system: Rattus norvegicus; test: Analgesic activity in medial meniscal transection rat osteoarthritis pain model assessed as inhibition of change in hind paw weight distribution at 10 mg/kg, sc administered on day 28 post medial meniscal transection surgery measured after 1 hr relative to vehicle-treated control; type: functional; settings: route subcutaneous; outline: as §2
[17] = Fraction unbound in brain of medial meniscal transection rat osteoarthritis pain model at 10 mg/kg, sc administered on day 28 post medial meniscal transection surgery measured at 1 hr to 3 hrs; type: ADME, organism-based; set-up: dose 10 mg/kg, route subcutaneous
[18] = test system: Brain; test: Total drug level in brain of medial meniscal transection rat osteoarthritis pain model at 10 mg/kg, sc administered on day 28 post medial meniscal transection surgery measured at 1 hr to 3 hrs; type: ADME, organism-based; set-up: dose 10 mg/kg, route subcutaneous; settings: read-out: Drug uptake, in vivo

Sequence of cGMP-dependent 3',5'-cyclic phosphodiesterase (O00408 whole entry, the tested form may be a part): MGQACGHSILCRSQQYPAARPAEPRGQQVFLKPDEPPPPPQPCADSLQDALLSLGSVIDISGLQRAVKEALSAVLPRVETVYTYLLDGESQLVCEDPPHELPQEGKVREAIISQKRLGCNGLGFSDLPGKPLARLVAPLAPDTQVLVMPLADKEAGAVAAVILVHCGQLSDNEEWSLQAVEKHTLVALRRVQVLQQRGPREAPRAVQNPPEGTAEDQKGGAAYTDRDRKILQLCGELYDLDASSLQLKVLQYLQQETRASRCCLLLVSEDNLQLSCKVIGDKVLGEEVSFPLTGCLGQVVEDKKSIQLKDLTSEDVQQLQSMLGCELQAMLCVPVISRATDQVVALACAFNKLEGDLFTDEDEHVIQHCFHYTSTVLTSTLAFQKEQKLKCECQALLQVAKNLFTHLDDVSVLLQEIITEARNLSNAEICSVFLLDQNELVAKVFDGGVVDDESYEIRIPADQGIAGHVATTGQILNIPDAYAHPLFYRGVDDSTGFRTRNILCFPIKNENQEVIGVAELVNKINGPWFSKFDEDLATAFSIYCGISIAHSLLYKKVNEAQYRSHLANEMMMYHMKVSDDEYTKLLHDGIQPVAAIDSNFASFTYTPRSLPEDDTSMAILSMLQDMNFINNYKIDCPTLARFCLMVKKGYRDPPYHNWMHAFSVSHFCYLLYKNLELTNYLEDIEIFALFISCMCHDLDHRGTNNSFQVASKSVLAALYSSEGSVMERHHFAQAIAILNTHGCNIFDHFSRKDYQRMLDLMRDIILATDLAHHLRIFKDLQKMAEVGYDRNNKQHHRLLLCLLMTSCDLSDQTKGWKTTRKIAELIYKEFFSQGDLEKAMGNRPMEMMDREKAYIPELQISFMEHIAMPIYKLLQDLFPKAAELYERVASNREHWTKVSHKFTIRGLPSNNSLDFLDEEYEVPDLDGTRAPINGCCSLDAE
Sequence of 3',5'-cyclic-AMP phosphodiesterase 4B (Q07343 whole entry, the tested form may be a part): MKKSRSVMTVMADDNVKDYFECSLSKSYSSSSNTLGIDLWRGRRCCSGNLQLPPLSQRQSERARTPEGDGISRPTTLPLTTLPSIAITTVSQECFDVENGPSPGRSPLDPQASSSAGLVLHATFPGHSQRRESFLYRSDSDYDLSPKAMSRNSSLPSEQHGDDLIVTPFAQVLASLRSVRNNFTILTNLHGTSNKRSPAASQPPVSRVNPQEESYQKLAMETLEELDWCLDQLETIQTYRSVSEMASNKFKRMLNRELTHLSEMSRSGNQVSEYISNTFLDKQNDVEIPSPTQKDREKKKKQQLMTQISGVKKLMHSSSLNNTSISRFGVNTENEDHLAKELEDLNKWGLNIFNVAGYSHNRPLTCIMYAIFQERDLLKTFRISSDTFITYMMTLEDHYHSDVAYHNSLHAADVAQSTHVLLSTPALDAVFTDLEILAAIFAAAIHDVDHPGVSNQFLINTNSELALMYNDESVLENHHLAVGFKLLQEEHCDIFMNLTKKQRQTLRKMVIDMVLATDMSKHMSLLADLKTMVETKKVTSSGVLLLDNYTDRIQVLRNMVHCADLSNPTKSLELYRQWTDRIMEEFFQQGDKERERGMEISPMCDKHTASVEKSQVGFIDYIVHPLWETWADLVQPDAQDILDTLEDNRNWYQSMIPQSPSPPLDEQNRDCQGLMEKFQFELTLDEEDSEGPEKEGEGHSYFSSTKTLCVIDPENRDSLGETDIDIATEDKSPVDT

SMILES | IC50 [1] | half-life [5] | IC50 [9] | further results
COc1ccc(C2=Nc3c(C(C)(C)C)nn(CCCO)c3C(=O)NC2)cc1-c1cnn(C)c1 | 36 nM | 120 min | 6740 nM | Vd [2]: 2 L/kg; clearance [3]: 43 mL/min/kg; AUC [4]: 1160 ng·h/mL; bioavailability [6]: 31%; Tmax [7]: 30 min; half-life [8]: 43.8 min
COc1ccc(C2=Nc3c(C(C)(C)C)nn(CCCO)c3C(=O)NC2)cc1-c1ccc(C(=O)O)cc1 | 40 nM | 120 min | 27000 nM | –
COc1ccc(C2=Nc3c(C(C)(C)C)nn(CCO)c3C(=O)NC2)cc1-c1cnc(N2CCCCC2)nc1 | 2.5 nM | 18 min | 353 nM | –
COc1ccc(C2=Nc3c(C(C)(C)C)nn(CCCO)c3C(=O)NC2)cc1-c1ccc(F)cc1F | 483 nM | 120 min | 100000 nM | –
COc1ccc(C2=Nc3c(C(C)(C)C)nn(CCO)c3C(=O)NC2)cc1-c1cnc(N(C)C)cc1C | 1.3 nM | 74 min | 534 nM | –
COc1ccccc1-c1cc(C2=Nc3c(C(C)(C)C)nn(CCCO)c3C(=O)NC2)ccc1OC | 156 nM | 82 min | 2070 nM | –
COc1ccc(-c2cc(C3=Nc4c(C(C)(C)C)nn(CCCO)c4C(=O)NC3)ccc2OC)c(OC)c1 | 14 nM | 120 min | 100000 nM | –
COc1ncc(-c2cc(C3=Nc4c(C(C)(C)C)nn(CCO)c4C(=O)NC3)ccc2OC)c(OC)n1 | 9.3 nM | 36 min | 138 nM | –
COc1ccc(OC)c(-c2cc(C3=Nc4c(C(C)(C)C)nn(CCCO)c4C(=O)NC3)ccc2OC)c1 | 46 nM | 61 min | 8110 nM | –
COc1ccc(-c2cc(C3=Nc4c(C(C)(C)C)nn(CCO)c4C(=O)NC3)ccc2OC)c(OC)c1 | 3.4 nM | 43 min | 741 nM | –
CS(=O)(=O)c1ccc(C2=C(c3ccccc3)C(=O)OC2)cc1 [ROFECOXIB] | – | – | – | inhibition in vivo at 10 mg/kg [10]: 100%; inhibition in vivo at 10 mg/kg [11]: 79%
COc1ccc(C2=Nc3c(C(C)(C)C)nn(CCCO)c3C(=O)NC2)cc1-c1ccccc1SC | 505 nM | 51 min | 100000 nM | –
COc1ccc(C2=Nc3c(C(C)(C)C)nn(CCO)c3C(=O)NC2)cc1-c1cnc(N2CCCC2)nc1 | 1.2 nM | 33 min | 410 nM | –
COc1ccc(C2=Nc3c(C(C)(C)C)nn(CCO)c3C(=O)NC2)cc1-c1cnc(N2CCOCC2)nc1 | 1.4 nM | 39 min | 265 nM | –
COc1ccc(-c2cc(C3=Nc4c(C(C)(C)C)nn(CCCO)c4C(=O)NC3)ccc2OC)cn1 | 70 nM | 120 min | 6190 nM | –
CCC(C)(C)c1nn(CCO)c2c1N=C(c1ccc(-n3ccnc3C)cc1)CNC2=O | – | 6.9 min | – | –
COc1ccc(C2=Nc3c(C(C)(C)C)nn(CCCO)c3C(=O)NC2)cc1-c1cnc(N(C)C)cc1C | 18 nM | 42 min | 5660 nM | –
COc1ccc(-c2cc(C3=Nc4c(C(C)(C)C)nn(CCO)c4C(=O)NC3)ccc2OC)c(OC)n1 | 1.8 nM | 57 min | 418 nM | –
CCC(CC)c1nn(CCO)c2c1N=C(c1ccc(-n3ccnc3C)cc1)CNC2=O | – | – | – | Vd [2]: 1.1 L/kg; clearance [3]: 70 mL/min/kg; AUC [4]: 1660 ng·h/mL; bioavailability [6]: 75%; Tmax [7]: 135 min; half-life [8]: 31.8 min
COc1ccc(C2=Nc3c(C(C)(C)C)nn(CCO)c3C(=O)NC2)cc1-c1cnn(C)c1 | 6.8 nM | 59 min | 110 nM | –
COc1ncc(-c2cc(C3=Nc4c(C(C)(C)C)nn(CCCO)c4C(=O)NC3)ccc2OC)c(OC)n1 | 7 nM | 120 min | 1920 nM | –
COc1ncc(-c2cc(C3=Nc4c(C(C)(C)C)nn(CCO)c4C(=O)NC3)ccc2OC)cn1 | – | 34 min | 562 nM | fraction unbound [12]: 0.032; Vd [2]: 3.02 L/kg; concentration at 1 h [13]: 2500 nM; clearance [3]: 27 mL/min/kg; half-life [14]: > 60 min; AUC [4]: 4530 ng·h/mL; inhibition in vivo at 10 mg/kg [15]: 44%; bioavailability [6]: 78%; Tmax [7]: 180 min; half-life [8]: 90 min; inhibition in vivo at 10 mg/kg [16]: 79%; fraction unbound [17]: 0.009; concentration [18]: 475 nM
COc1ccc(C2=Nc3c(C(C)(C)C)nn(CCO)c3C(=O)NC2)cc1-c1cnc(N(C)C)nc1 | 2.5 nM | 36 min | 695 nM | –
COc1ccc(C2=Nc3c(C(C)(C)C)nn(CCCO)c3C(=O)NC2)cc1-c1ccccc1F | 586 nM | 48 min | 8160 nM | –
